# Source: ChEMBL document CHEMBL4346672, “Antimicrobial and KPC/AmpC inhibitory activity of functionalized benzosiloxaboroles” (Eur J Med Chem, 2019)
# The source made the active and inactive calls. No cut-off for these calls is given here.
# Key:
# [1] = system: Stenotrophomonas maltophilia; experiment: Antibacterial activity against Stenotrophomonas maltophilia ATCC 13637 measured after 18 hrs by CLSI broth dilution method; format: functional; conditions: ATCC 13637, 18 h
# In short: (§1)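 Broth MIC in Mueller-Hinton II broth following CLSI, compounds dissolved in DMSO. Strains subcultured twice on tryptic soy agar before testing. Growth read after 35 °C, 18 h.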
# [2] = system: Burkholderia cepacia; experiment: Antibacterial activity against Burkholderia cepacia ATCC 25416 assessed as diameter of zone inhibition measured after 18 hrs by CLSI disc diffusion method; format: functional
# In short: (§2)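 Disc diffusion on Mueller-Hinton II agar. Compounds dissolved in DMSO. Strains stored at -80 °C and subcultured twice on tryptic soy agar before testing. Inhibition zones read after 35 °C, 18 h.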
# [3] = system: Serratia marcescens; experiment: Antibacterial activity against Serratia marcescens ATCC 13880 measured after 18 hrs by CLSI broth dilution method; format: functional; conditions: ATCC 13880, 18 h; in short: as §1
# [4] = system: Bacillus subtilis; experiment: microbe, parasite or virus in culture; conditions: ATCC 6633, 18 h, read-out: DIZ
# [5] = system: Staphylococcus epidermidis; experiment: microbe, parasite or virus in culture; conditions: ATCC 12228, 18 h, read-out: DIZ
# [6] = system: Staphylococcus aureus; experiment: microbe, parasite or virus in culture; conditions: ATCC 6538P, 18 h, read-out: DIZ
# [7] = system: Bordetella bronchiseptica; experiment: Bactericidal activity against Bordetella bronchiseptica ATCC 4617 measured after 18 hrs by CLSI broth dilution method; format: functional; conditions: ATCC 4617, 18 h
# In short: (§3)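 Strains stored at -80 °C and subcultured twice on tryptic soy agar before testing. Compounds dissolved in DMSO. […] MBC then determined per CLSI recommendations.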
# [8] = system: Enterobacter cloacae; experiment: microbe, parasite or virus in culture; conditions: DSM 6234, 18 h
# [9] = system: Staphylococcus aureus; experiment: Antibacterial activity against Staphylococcus aureus ATCC 6538P measured after 18 hrs by CLSI broth dilution method; format: functional; in short: as §1
# [10] = system: Klebsiella pneumoniae; experiment: microbe, parasite or virus in culture; conditions: ATCC 13883, 18 h
# [11] = system: Acinetobacter baumannii; experiment: Antibacterial activity against Acinetobacter baumannii ATCC 19606 measured after 18 hrs by CLSI broth dilution method; format: functional; conditions: ATCC 19606, 18 h; in short: as §1
# [12] = system: Staphylococcus epidermidis; experiment: Bactericidal activity against Staphylococcus epidermidis ATCC 12228 measured after 18 hrs by CLSI broth dilution method; format: functional; conditions: ATCC 12228, 18 h; in short: as §3
# [13] = system: Escherichia coli; experiment: Antibacterial activity against Escherichia coli ATCC 25922 assessed as diameter of zone inhibition measured after 18 hrs by CLSI disc diffusion method; format: functional; in short: as §2
# [14] = system: Pseudomonas aeruginosa; experiment: Antibacterial activity against Pseudomonas aeruginosa ATCC 27853 measured after 18 hrs by CLSI broth dilution method; format: functional; conditions: ATCC 27853, 18 h; in short: as §1
# [15] = system: Acinetobacter baumannii; experiment: microbe, parasite or virus in culture; conditions: ATCC 19606, 18 h
# [16] = system: Proteus mirabilis; experiment: Antibacterial activity against Proteus mirabilis ATCC 12453 measured after 18 hrs by CLSI broth dilution method; format: functional; conditions: ATCC 12453, 18 h; in short: as §1
# [17] = system: Enterococcus faecalis; experiment: Antibacterial activity against Enterococcus faecalis ATCC 29212 measured after 18 hrs by CLSI broth dilution method; format: functional; conditions: ATCC 29212, 18 h; in short: as §1
# [18] = system: Klebsiella pneumoniae; experiment: Antibacterial activity against Klebsiella pneumoniae ATCC 13883 measured after 18 hrs by CLSI broth dilution method; format: functional; conditions: ATCC 13883, 18 h; in short: as §1
# [19] = system: Pseudomonas aeruginosa; experiment: Antibacterial activity against Pseudomonas aeruginosa ATCC 27853 assessed as diameter of zone inhibition measured after 18 hrs by CLSI disc diffusion method; format: functional, organism-based; in short: as §2
# [20] = system: Enterococcus faecalis; experiment: Bactericidal activity against Enterococcus faecalis ATCC 29212 measured after 18 hrs by CLSI broth dilution method; format: functional; conditions: ATCC 29212, 18 h; in short: as §3
# [21] = system: Escherichia coli; experiment: Antibacterial activity against Escherichia coli ATCC 25922 measured after 18 hrs by CLSI broth dilution method; format: functional; conditions: ATCC 25922, 18 h; in short: as §1
# [22] = system: Escherichia coli; experiment: microbe, parasite or virus in culture; conditions: ATCC 25922, 18 h
# [23] = system: Staphylococcus aureus; experiment: Bactericidal activity against Staphylococcus aureus ATCC 6538P measured after 18 hrs by CLSI broth dilution method; format: functional; in short: as §3
# [24] = system: Burkholderia cepacia; experiment: Bactericidal activity against Burkholderia cepacia ATCC 25416 measured after 18 hrs by CLSI broth dilution method; format: functional; conditions: ATCC 25416, 18 h; in short: as §3
# [25] = system: Enterobacter cloacae; experiment: Antibacterial activity against Enterobacter cloacae DSM 6234 assessed as diameter of zone inhibition measured after 18 hrs by CLSI disc diffusion method; format: functional; in short: as §2
# [26] = system: Bordetella bronchiseptica; experiment: Antibacterial activity against Bordetella bronchiseptica ATCC 4617 assessed as diameter of zone inhibition measured after 18 hrs by CLSI disc diffusion method; format: functional; in short: as §2
# [27] = system: Acinetobacter baumannii; experiment: Antibacterial activity against Acinetobacter baumannii ATCC 19606 assessed as diameter of zone inhibition measured after 18 hrs by CLSI disc diffusion method; format: functional; in short: as §2
# [28] = system: Burkholderia cepacia; experiment: Antibacterial activity against Burkholderia cepacia ATCC 25416 measured after 18 hrs by CLSI broth dilution method; format: functional; conditions: ATCC 25416, 18 h; in short: as §1
# [29] = system: Staphylococcus epidermidis; experiment: Antibacterial activity against Staphylococcus epidermidis ATCC 12228 measured after 18 hrs by CLSI broth dilution method; format: functional; conditions: ATCC 12228, 18 h; in short: as §1
# [30] = system: Enterobacter cloacae; experiment: Antibacterial activity against Enterobacter cloacae DSM 6234 measured after 18 hrs by CLSI broth dilution method; format: functional; conditions: DSM 6234, 18 h; in short: as §1
# [31] = system: Bordetella bronchiseptica; experiment: Antibacterial activity against Bordetella bronchiseptica ATCC 4617 measured after 18 hrs by CLSI broth dilution method; format: functional; conditions: ATCC 4617, 18 h; in short: as §1
# [32] = system: Enterococcus faecium; experiment: Antibacterial activity against Enterococcus faecium ATCC 6057 measured after 18 hrs by CLSI broth dilution method; format: functional; conditions: ATCC 6057, 18 h; in short: as §1
# [33] = system: Proteus mirabilis; experiment: Antibacterial activity against Proteus mirabilis ATCC 12453 assessed as diameter of zone inhibition measured after 18 hrs by CLSI disc diffusion method; format: functional; in short: as §2
# [34] = system: Enterococcus faecium; experiment: Bactericidal activity against Enterococcus faecium ATCC 6057 measured after 18 hrs by CLSI broth dilution method; format: functional; conditions: ATCC 6057, 18 h; in short: as §3
# [35] = system: Stenotrophomonas maltophilia; experiment: Antibacterial activity against Stenotrophomonas maltophilia ATCC 13637 assessed as diameter of zone inhibition measured after 18 hrs by CLSI disc diffusion method; format: functional; in short: as §2
# [36] = system: Candida albicans; experiment: Antifungal activity against Candida albicans ATCC 90028 assessed as decrease in fungal cell growth incubated for 24 hrs by E-test; format: functional; conditions: ATCC 90028, 24 h
# In short: (§4)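 Yeast strains were stored at -80 °C and subcultured twice on Sabouraud dextrose agar for 24–48 h at 30 °C before testing.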
# [37] = system: Candida tropicalis; experiment: Antifungal activity against Candida tropicalis IBA 171 assessed as decrease in fungal cell growth incubated for 24 hrs by E-test; format: functional; conditions: IBA 171, 24 h
# In short: (§5)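 Yeasts were first subcultured on Sabouraud dextrose agar at 30 °C for 24–48 h. […] The MIC was recorded per Etest recommendations, which covers cases where macro-colonies persist inside the ellipse.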
# [38] = system: Candida parapsilosis; experiment: Antifungal activity against Candida parapsilosis ATCC 22019 assessed as decrease in fungal cell growth incubated for 24 hrs by E-test; format: functional; conditions: Lodderomyces parapsilosis, ATCC 22019, 24 h; in short: as §5
# [39] = system: Candida albicans; experiment: Antifungal activity against Candida albicans ATCC 90028 assessed as diameter of zone inhibition at 0.025 mg incubated for 24 hrs by disc diffusion method; format: functional; conditions: ATCC 90028, 24 h, read-out: DIZ
# In short: (§6)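 Disc diffusion on Mueller-Hinton II agar with 2% glucose and 0.5 mg/L methylene blue. Compounds were dissolved in DMSO. Yeasts were subcultured on Sabouraud dextrose agar for 24–48 h at 30 °C before testing. Plates were incubated at 35 °C for 24 h.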
# [40] = system: Meyerozyma guilliermondii; experiment: Antifungal activity against Candida guilliermondii IBA 155 assessed as decrease in fungal cell growth incubated for 24 hrs by E-test; format: functional; conditions: IBA 155, 24 h; in short: as §5
# [41] = system: Candida parapsilosis; experiment: Antifungal activity against Candida parapsilosis ATCC 22019 assessed as diameter of zone inhibition at 0.025 mg incubated for 24 hrs by disc diffusion method; format: functional; conditions: Lodderomyces parapsilosis, ATCC 22019, 24 h; read-out: DIZ; in short: as §6
# [42] = system: Pichia kudriavzevii; experiment: Antifungal activity against Candida krusei ATCC 6258 assessed as diameter of zone inhibition at 0.025 mg incubated for 24 hrs by disc diffusion method; format: functional; conditions: ATCC 6258, 24 h, read-out: DIZ; in short: as §6
# [43] = system: Pichia kudriavzevii; experiment: Antifungal activity against Candida krusei ATCC 6258 assessed as decrease in fungal cell growth incubated for 24 hrs by E-test; format: functional; conditions: ATCC 6258, 24 h; in short: as §5
# [44] = system: Meyerozyma guilliermondii; experiment: Antifungal activity against Candida guilliermondii IBA 155 assessed as diameter of zone inhibition at 0.025 mg incubated for 24 hrs by disc diffusion method; format: functional; conditions: IBA 155, 24 h, read-out: DIZ; in short: as §6
# [45] = system: Saccharomyces cerevisiae; experiment: Antifungal activity against Saccharomyces cerevisiae ATCC 9763 assessed as decrease in fungal cell growth incubated for 24 hrs by E-test; format: functional; conditions: ATCC 9763, 24 h; in short: as §4
# [46] = system: Candida tropicalis; experiment: Antifungal activity against Candida tropicalis IBA 171 assessed as diameter of zone inhibition at 0.025 mg incubated for 24 hrs by disc diffusion method; format: functional; conditions: IBA 171, 24 h, read-out: DIZ; in short: as §6
# [47] = system: Saccharomyces cerevisiae; experiment: Antifungal activity against Saccharomyces cerevisiae ATCC 9763 diameter of zone inhibition at 0.025 mg incubated for 24 hrs by disc diffusion method; format: functional; conditions: ATCC 9763, 24 h, read-out: DIZ; in short: as §6
compound,measurement,setting,value
O=C1CN(/N=C/c2ccc([N+](=O)[O-])o2)C(=O)N1 [NITROFURANTOIN],MIC,[1],128 µg/mL
same,diameter of the inhibition zone (DIZ),[2],12 mm
same,MIC,[3],128 µg/mL
same,zone of inhibition at 300 µg/disc,[4],30 mm
same,zone of inhibition at 300 µg/disc,[5],31 mm
same,zone of inhibition at 300 µg/disc,[6],24 mm
same,MBC,[7],128 µg/mL
same,MBC,[8],32 µg/mL
same,MIC,[9],8 µg/mL
same,MBC,[10],32 µg/mL
same,MIC,[11],64 µg/mL
same,MBC,[12],8 µg/mL
same,diameter of the inhibition zone (DIZ),[13],24 mm
same,MIC,[14],> 128 µg/mL
same,MBC,[15],128 µg/mL
same,MIC,[16],128 µg/mL
same,MIC,[17],8 µg/mL
same,MIC,[18],32 µg/mL
same,diameter of the inhibition zone (DIZ),[19],inactive
same,MBC,[20],128 µg/mL
same,MIC,[21],8 µg/mL
same,MBC,[22],8 µg/mL
same,MBC,[23],16 µg/mL
same,MBC,[24],32 µg/mL
same,diameter of the inhibition zone (DIZ),[25],17 mm
same,diameter of the inhibition zone (DIZ),[26],inactive
same,diameter of the inhibition zone (DIZ),[27],9 mm
same,MIC,[28],32 µg/mL
same,MIC,[29],4 µg/mL
same,MIC,[30],32 µg/mL
same,MIC,[31],64 µg/mL
same,MIC,[32],8 µg/mL
same,diameter of the inhibition zone (DIZ),[33],9 mm
same,MBC,[34],> 128 µg/mL
same,diameter of the inhibition zone (DIZ),[35],inactive
OC(Cn1cncn1)(Cn1cncn1)c1ccc(F)cc1F [FLUCONAZOLE],MIC,[36],1 µg/mL
same,MIC,[37],0.38 µg/mL
same,MIC,[38],2 µg/mL
same,zone of inhibition at 25 µg/disc,[39],43 mm
same,MIC,[40],0.75 µg/mL
same,zone of inhibition at 25 µg/disc,[41],32 mm
same,zone of inhibition at 25 µg/disc,[42],16 mm
same,MIC,[43],64 µg/mL
same,zone of inhibition at 25 µg/disc,[44],40 mm
same,MIC,[45],16 µg/mL
same,zone of inhibition at 25 µg/disc,[46],39 mm
same,zone of inhibition at 25 µg/disc,[47],12 mm
